Screening results deposited in PubChem by several laboratories.
APP 5'UTR act: activates APP 5'UTR luciferase reporter. activation, % at 2 µM. hit rate 1% among 190,000. SH-SY5Y APP 5'UTR luciferase reporter, luminescence; zero percent = DMSO vehicle wells;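 active means activation above a set limit, based on mean plus 3 SD of controls, cut at about 140% in these data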
STAT1 activator: STAT1 signaling activation | NIH 3T3 STAT1-luciferase reporter, IFN-gamma, luminescence; 100% = IFN-gamma alone, no compound | activation (% of control), % at 5.5 µM | hit rate 2.6% among 200,000;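 active means activation above the screen-wide mean activation plus 3 SD, cut at about 130% in these data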
Pf gamet viab: kills late stage P. falciparum gametocytes; P. falciparum stage V gametocytes, ATP luminescence, 24 h; inhibition, % at 10.9 µM; hit rate 0.065% among 150,000;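 active means inhibition above the mean plus 3 SD of compounds within the control limits, set per campaign, cut at about 38% in these data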
NF-kB neuron act: NF-kB expression increase, human neuronal cells | NF-kB reporter expression; hits give high values | hit rate 1.6% among 190,000 | fold change at 12.5 µM; in the data active means fold change above about 3.3
FLuc act counter: affects firefly luciferase, flagging false hits in luciferase stimulation screens | activation factor at 10 µM | P08659 | 200,000 tested, under 10 active | ATPlite luciferase biochemical, luminescence, 10 min; 0 = ATP-free wells, 1 = DMSO control | AID 1027;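 active means luciferase activation factor, scaled between plate controls, of at least 2 with compound at 10 µM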
Target sequence (P08659 whole entry, looked up): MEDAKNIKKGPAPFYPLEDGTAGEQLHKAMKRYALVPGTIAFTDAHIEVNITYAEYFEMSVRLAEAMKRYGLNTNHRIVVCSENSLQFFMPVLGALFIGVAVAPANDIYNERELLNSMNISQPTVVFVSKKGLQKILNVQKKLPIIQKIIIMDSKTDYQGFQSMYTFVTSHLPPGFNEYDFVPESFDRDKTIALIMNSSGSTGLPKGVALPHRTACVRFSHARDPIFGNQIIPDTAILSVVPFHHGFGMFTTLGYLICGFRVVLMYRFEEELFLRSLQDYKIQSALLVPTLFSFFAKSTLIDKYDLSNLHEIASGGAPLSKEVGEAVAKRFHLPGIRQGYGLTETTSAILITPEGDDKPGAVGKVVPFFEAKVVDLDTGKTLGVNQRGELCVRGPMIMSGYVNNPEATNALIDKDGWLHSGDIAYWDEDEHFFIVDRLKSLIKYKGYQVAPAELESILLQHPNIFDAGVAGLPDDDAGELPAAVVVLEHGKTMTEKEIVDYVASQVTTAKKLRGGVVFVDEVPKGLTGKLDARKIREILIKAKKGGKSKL
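Assay system: Luciferase/luciferin reagent mix; Medium: PBS as buffer for the ATP substrate; Dosing: test compounds dosed from 2 mM stocks in 100% DMSO; Times: 10 min, room temperature; Signal: luminescence from luciferase reaction; Read-out: luciferase activation; Controls: No-ATP low control, compound-free enzyme-plus-ATP high control.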
FLuc inh counter: Photinus pyralis luciferase inhibition counter-screen. P08659. inhibition, % at 10 µM. hit rate 1.5% among 200,000. ATPLite firefly luciferase biochemical luminescence, 10 min. AID 1006;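 active means inhibition above about 50% when tested at 10 µM, limit read from the data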
STAT1 activ conf: confirmation of STAT1 signaling activators; shares compounds with STAT1 activator; NIH 3T3 STAT1-luciferase reporter, IFN-gamma potentiation, luminescence; 100% = IFN-gamma EC80 alone, no compound; activation (% of control), % at 5.7 µM; hit rate 97% among 1,200;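 active means activation above a set limit carried over from the earlier primary STAT1 screen, cut at about 140% in these data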
NFkB act: counter-screen for STAT1 activators: NF-kappaB activation. shares compounds with STAT1 activator. HEK293T NF-kB luciferase reporter, TNF-alpha stimulated, luminescence; 100% = TNF-alpha with vehicle only. activation (% of control), % at 5.7 µM. hit rate 43% among 1,200. AID 1306;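 active means activation above the mean of solvent-only control wells plus 3 SD, set per campaign, cut at about 130% in these data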;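 further: TNF-alpha given at a submaximal dose yielding about 80% of full reporter signal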
STAT3 act 2: human STAT3 activation in STAT1 activator counter-screen. hit rate 46% among 1,200. U3A cells STAT3-luciferase reporter, IL-6, luminescence; cells lack STAT1; 100 = IL-6 alone, no compound effect. shares compounds with STAT1 activator. activation (% of control), % at 5.7 µM;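 active means activation above the solvent-only control well mean plus 3 SD, set per plate batch, cut at about 110% in these data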;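 further: higher means more STAT3 reporter activation so hits are non-selective activators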
Numbers stand for hits; . = inactive; / = no result shown. Rows were chosen to be rich in hits. Some 3.5% of all compounds tested hit in one or more screens of this group.

SMILES	APP 5'UTR act	STAT1 activator	Pf gamet viab	NF-kB neuron act	FLuc act counter	FLuc inh counter	STAT1 activ conf	NFkB act	STAT3 act 2
Cc1ccc(C(=O)OCC(=O)Nc2ccccc2)cc1NC(=O)c1ccco1	.	.	.	.	.	.	/	/	/
Cc1nc(-c2ccc(NC(=O)c3ccccc3Br)cc2)cs1	.	151.0	.	4.83	.	.	173.9	.	.
Nc1ccc(C(=O)Nc2nccs2)cc1	.	.	.	.	.	.	/	/	/
O=[N+]([O-])c1ccccc1OCCCn1cnc2ccccc21	.	168.6	.	4.13	.	.	188.4	.	.
Cc1ccc2c(c1)-c1nc3ccccc3cc1C2=NC1CCCCC1	.	172	.	3.7	.	.	201	.	123
Cc1cc(C)n(-c2ccc(C(=O)Nc3nc4ccccc4s3)cc2)n1	.	173.6	/	3.88	.	.	224.7	141.2	.
O=C(Nc1nc2ccccc2s1)c1ccc(N2CCCCC2)c([N+](=O)[O-])c1	.	165.8	/	.	.	.	197.1	.	.
CCC(=O)Nc1ccc(Br)cn1	.	.	.	.	.	.	/	/	/
COc1ccc(NC(=O)/C(Cl)=C(/Cl)S(=O)Cc2ccccc2Cl)cn1 (stereo unspecified)	.	346.0	/	.	.	.	291.7	.	133.2
COc1ccc(NC(=O)Nc2cccc(OC)c2)cc1	.	.	/	/	/	/	/	/	/
O=C(Nc1nc2ccc(S(=O)(=O)N3CCCC3)cc2s1)c1cccs1	.	.	.	.	.	.	/	/	/
COc1ccc(Cl)c2c1[nH]c1nc(SCc3ccccn3)nnc12	156.8	188.8	.	4.18	.	.	175.2	143.7	124.2
O=S(=O)(NCc1ccco1)c1ccccc1Br	/	/	.	/	/	/	/	/	/
CC(C)(C)n1nnnc1CN1CCN(C(c2ccccc2)c2ccccc2)CC1	.	.	.	.	.	.	/	/	/
Brc1csc(/C=N/Nc2nc3ccccc3s2)c1	161.5	190.1	.	4.39	.	53.7	248.2	149.4	133.9
Cc1cccc(NC(=O)CSc2nnc(NC(=O)c3ccc(S(=O)(=O)N4CCOCC4)cc3)s2)c1C	.	.	.	.	.	.	/	/	/
COc1ccc(-c2nc3c4ccccc4ccn3c2C=O)cc1	.	.	.	.	.	.	/	/	/
Cc1cc(C(=O)NNc2ccc(F)cc2)no1	/	/	.	/	/	/	/	/	/
COc1cccc(N/C=C/C(=O)c2ccc(Cl)cc2)c1	198.1	180.2	.	6.43	.	83.2	238.7	.	.
COc1ccc(/C(C)=N\NC(=O)c2ccc3c(c2)OCO3)cc1OC	.	.	.	.	.	.	/	/	/
c1csc(CNc2ncnc3sccc23)c1	.	.	.	/	/	/	/	/	/
CCOC(=O)N1CCN(S(=O)(=O)c2ccc3c(c2)CCN3C(=O)CC)CC1	.	.	/	.	.	.	/	/	/
O=C(CSc1nc2ccccc2[nH]1)NCc1ccc(F)cc1	.	.	.	.	.	.	/	/	/
O=C(Cc1nc(=O)c2ccccc2s1)Nc1ccccc1	189.3	156.8	.	5.76	.	.	273.5	144.9	121.8
Cc1cc(C(F)(F)F)c(C#N)c(SCC(=O)Nc2nc3ccccc3s2)n1	180.1	152.4	/	.	.	.	260.9	.	192.8
SMILES	APP 5'UTR act	STAT1 activator	Pf gamet viab	NF-kB neuron act	FLuc act counter	FLuc inh counter	STAT1 activ conf	NFkB act	STAT3 act 2
Fc1cccc(CN2CCN(Cc3nc(-c4cnccn4)no3)CC2)c1	.	.	.	.	.	.	/	/	/
O=C(O)c1ccc(N2C(=O)CC(SC(=Nc3ccccc3)Nc3ccccc3)C2=O)cc1 (stereo unspecified)	.	.	.	.	.	.	/	/	/
COc1cc(CNc2ccc(N3CCCCC3)cc2)ccc1OCC(=O)NC(C)(C)C	/	/	.	/	/	/	/	/	/
COc1ccc(NC(=O)CSc2n[nH]c(N)n2)c([N+](=O)[O-])c1	.	.	/	.	.	.	/	/	/
COc1ccccc1/C=C/C(=O)Nc1ccc2c(c1)CCC2	176	161	.	7.8	.	.	197	147	112
c1ccc2c(c1)CCN(c1nc3cc4c(cc3s1)OCO4)C2	150.8	180.2	/	11.7	.	69.2	260.8	136.4	.
Fc1ccccc1OCCSc1nnnn1-c1ccccc1	161.9	161.2	/	6.65	.	.	218.9	.	115.2
CCC(C)(C)C1CCc2c(sc(NC(=O)c3ccccc3C(=O)O)c2C#N)C1 (stereo unspecified)	/	/	.	/	/	/	/	/	/
Cc1nc(-c2ccc(NC(=O)c3ccccc3C)cc2)cs1	.	159.4	/	5.06	.	61.5	178.5	.	.
Fc1ccc(-n2nnc(-c3ccnc4ccccc34)n2)cc1	141.6	170.8	.	4.8	.	.	202.9	139.1	117.4
O=C(/C=C/Nc1ccc(Nc2ccccc2)cc1)c1cccs1	.	162.5	.	.	.	.	166.1	140.3	.
Cc1ccc(C)c(N2C(=O)C3C4C=CC(CC4)C3C2=O)c1 (stereo unspecified)	/	/	.	/	/	/	/	/	/
COc1ccc(OCCSc2ncccn2)cc1	160	154	.	4.1	.	.	181	.	120
CC1CCN(c2ncnc3c2cnn3-c2ccccc2)CC1	/	154.5	/	4.49	.	.	245.8	136.0	.
Cc1ccc(-n2nnc(-c3ccnc4ccccc34)n2)cc1	.	156.1	/	4.16	.	.	183.4	136.2	.
O=C(Nc1cccc(NC(=O)c2ncn[nH]2)c1)c1cccc(Cl)c1	.	.	.	.	.	.	/	/	/
COc1c(F)c(F)c(C(=O)Nc2ccc(NC(=O)Cc3ccccc3)cc2)c(F)c1F	.	.	.	.	.	.	/	/	/
CS(=O)(=O)c1ccc2nc(NC(=O)c3cc4ccccc4o3)sc2c1	.	.	/	.	.	.	/	/	/
O=C(Nc1nc2ccc(F)cc2s1)c1cccs1	.	159.0	.	7.38	.	50.5	246.1	.	.
c1ccc(-c2csc(Nc3ncccn3)n2)cc1	163	157	/	.	.	.	240	.	.
CCOC(=O)c1cn2c3c(c(F)c(F)cc3c1=O)SC(N1CCOCC1)=N2	.	.	/	/	/	/	/	/	/
CCCn1c(C2CCCN2c2nc(-c3cccc(Br)c3)cs2)nc2ccccc21 (stereo unspecified)	/	/	.	/	/	/	/	/	/
CCCCCNc1nc(-c2ccccc2)cs1	.	153	/	6.4	.	.	177	.	.
COc1ccc(N=C(C)C2=C(O)c3ccccc3C2=O)cc1	206	165	.	5.4	.	81	209	.	.
O=S(=O)(Nc1ccccc1)c1ccc(-c2csnn2)cc1	/	/	.	/	/	/	/	/	/
Cc1ccc(/C(N)=N/OC(=O)/C=C/c2ccccc2)cc1	.	.	.	.	.	.	/	/	/
